Test results reported in ChEMBL document CHEMBL1149315, “Insertion of an aspartic acid moiety into cyclic pseudopeptides: synthesis and biological characterization of potent antagonists for the human Tachykinin NK-2 receptor” (J Med Chem, 2004).
Calls of active or inactive are those of the source.

Experiments:
Substance-K receptor = target: T1, Substance-K receptor (Homo sapiens, UniProt P21452); assay: Displacement of [125I]neurokinin A from human NK2 receptor expressed in CHOK1 cells; type: cell-based, CHO-K1
T1 sequence (P21452 whole entry): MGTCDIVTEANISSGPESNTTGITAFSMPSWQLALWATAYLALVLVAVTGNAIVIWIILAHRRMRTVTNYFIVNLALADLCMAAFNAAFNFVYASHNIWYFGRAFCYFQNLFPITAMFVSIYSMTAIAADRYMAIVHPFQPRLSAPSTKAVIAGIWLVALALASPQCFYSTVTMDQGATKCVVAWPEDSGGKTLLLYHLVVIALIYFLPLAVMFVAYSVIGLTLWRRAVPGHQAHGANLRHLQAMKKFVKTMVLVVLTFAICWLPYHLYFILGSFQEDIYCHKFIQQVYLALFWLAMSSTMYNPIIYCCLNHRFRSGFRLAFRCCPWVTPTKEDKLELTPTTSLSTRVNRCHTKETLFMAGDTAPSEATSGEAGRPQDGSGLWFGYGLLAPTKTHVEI
In short: (§1)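 Competition binding was run on membranes of cells stably transfected with the human receptor: U-373MG for NK-1, CHO-K1 for NK-2 and NK-3. NK-1 used [3H][Sar9]SP sulfone at 1.2 nM. Affinity is given as pKi (−log Ki).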

[1] = target: T2, Substance-K receptor (Oryctolagus cuniculus) (UniProt P79218); assay: Antagonist activity at NK2 receptor in rabbit pulmonary artery assessed as effect on neurokinin A-induced mechanical activity; type: functional; conditions: filed as antagonist
T2 sequence (whole entry): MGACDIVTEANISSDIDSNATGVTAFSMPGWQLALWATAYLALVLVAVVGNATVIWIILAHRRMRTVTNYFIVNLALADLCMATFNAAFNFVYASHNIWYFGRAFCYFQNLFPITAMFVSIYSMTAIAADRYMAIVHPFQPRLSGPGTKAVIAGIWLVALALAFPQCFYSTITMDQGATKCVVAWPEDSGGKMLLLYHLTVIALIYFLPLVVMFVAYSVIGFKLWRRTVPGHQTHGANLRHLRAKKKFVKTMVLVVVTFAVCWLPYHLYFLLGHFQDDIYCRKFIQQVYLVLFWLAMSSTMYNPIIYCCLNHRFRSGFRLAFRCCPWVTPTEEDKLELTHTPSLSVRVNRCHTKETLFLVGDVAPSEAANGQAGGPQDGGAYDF
In short: (§2)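 Isolated smooth muscle strips were held in oxygenated (96% O2/4% CO2) Krebs–Henseleit at NaCl 119, NaHCO3 25, KH2PO4 1.2, MgSO4 1.5, CaCl2 2.5, KCl 4.7 and glucose 11 mM. Cumulative agonist concentration–response curves were run after 15 min antagonist incubation. pKB = log(dose ratio − 1) − log[antagonist], as the mean of individual values.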

[2] = target: T3, Substance-K receptor (Rattus norvegicus) (UniProt P16610); assay: Antagonist activity at NK2 receptor in rat urinary bladder assessed as effect on beta-Ala8]NKA(4-10)-induced mechanical activity; type: functional; conditions: filed as antagonist; in short: as §2
T3 sequence (whole entry): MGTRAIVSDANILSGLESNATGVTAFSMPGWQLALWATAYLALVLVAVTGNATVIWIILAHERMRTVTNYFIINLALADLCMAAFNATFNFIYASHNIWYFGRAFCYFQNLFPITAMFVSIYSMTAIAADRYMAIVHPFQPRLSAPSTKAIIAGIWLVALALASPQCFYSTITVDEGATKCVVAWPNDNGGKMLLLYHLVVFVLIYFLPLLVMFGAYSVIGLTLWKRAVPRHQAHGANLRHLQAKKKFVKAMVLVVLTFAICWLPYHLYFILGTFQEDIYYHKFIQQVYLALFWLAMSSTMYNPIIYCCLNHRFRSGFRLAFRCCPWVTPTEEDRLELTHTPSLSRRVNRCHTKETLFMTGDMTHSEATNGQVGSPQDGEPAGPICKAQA

[3] = target: Substance-P receptor (Cavia porcellus) (UniProt P30547); assay: Antagonist activity at NK1 receptor in guinea pig ileum assessed as effect on substance P methyl ester-induced mechanical activity; type: functional, tissue-based; in short: as §2
Substance-P receptor (Cavia porcellus), sequence (P30547 whole entry): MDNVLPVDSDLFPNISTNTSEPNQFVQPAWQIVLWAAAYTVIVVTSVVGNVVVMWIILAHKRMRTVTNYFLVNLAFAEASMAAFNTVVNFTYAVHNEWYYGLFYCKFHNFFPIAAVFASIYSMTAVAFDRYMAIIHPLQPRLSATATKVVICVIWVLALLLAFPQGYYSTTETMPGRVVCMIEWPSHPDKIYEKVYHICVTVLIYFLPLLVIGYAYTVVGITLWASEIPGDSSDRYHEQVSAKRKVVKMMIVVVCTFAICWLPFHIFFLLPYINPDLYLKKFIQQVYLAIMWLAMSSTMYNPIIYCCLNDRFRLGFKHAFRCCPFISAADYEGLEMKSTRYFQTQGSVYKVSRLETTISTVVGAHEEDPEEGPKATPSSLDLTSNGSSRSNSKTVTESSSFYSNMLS

[4] = target: T4, Neuromedin-K receptor (Cavia porcellus) (UniProt P30098); assay: Antagonist activity at NK3 receptor in guinea pig ileum assessed as effect on senktide-induced mechanical activity; type: functional, tissue-based; conditions: filed as antagonist
T4 sequence (whole entry): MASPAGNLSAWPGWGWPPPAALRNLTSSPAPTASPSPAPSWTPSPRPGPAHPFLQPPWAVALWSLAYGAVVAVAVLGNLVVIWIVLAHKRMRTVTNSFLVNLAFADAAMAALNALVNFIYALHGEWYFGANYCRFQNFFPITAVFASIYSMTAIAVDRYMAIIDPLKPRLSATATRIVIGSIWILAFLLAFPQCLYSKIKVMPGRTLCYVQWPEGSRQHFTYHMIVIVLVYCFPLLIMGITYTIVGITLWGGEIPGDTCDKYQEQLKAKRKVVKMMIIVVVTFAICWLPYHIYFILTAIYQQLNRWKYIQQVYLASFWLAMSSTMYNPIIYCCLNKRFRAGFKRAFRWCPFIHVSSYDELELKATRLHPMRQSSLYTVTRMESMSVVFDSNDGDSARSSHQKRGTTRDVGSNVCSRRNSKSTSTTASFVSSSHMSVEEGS

Substance-P receptor = Substance-P receptor (Homo sapiens, UniProt P25103); assay: Displacement of [3H][Sar9]SP sulfone from human NK1 receptor expressed in U373MG cells; type: cell-based, U-373MG ATCC; in short: as §1
Substance-P receptor, sequence (P25103 whole entry): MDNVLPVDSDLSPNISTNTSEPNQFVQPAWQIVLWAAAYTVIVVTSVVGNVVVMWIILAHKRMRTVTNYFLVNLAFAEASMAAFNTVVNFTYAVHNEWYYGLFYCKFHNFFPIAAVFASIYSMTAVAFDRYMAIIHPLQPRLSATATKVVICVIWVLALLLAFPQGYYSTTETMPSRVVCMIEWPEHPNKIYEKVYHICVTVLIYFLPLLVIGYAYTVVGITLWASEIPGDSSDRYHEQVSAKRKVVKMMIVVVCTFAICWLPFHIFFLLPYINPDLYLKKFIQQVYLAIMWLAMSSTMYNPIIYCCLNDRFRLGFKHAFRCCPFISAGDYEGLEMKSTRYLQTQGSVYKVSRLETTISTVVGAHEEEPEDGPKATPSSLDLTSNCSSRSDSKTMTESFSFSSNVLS

Neuromedin-K receptor = target: T5, Neuromedin-K receptor (Homo sapiens, UniProt P29371); assay: Displacement of [125I][MePhe7]NKB from human NK3 receptor expressed in CHOK1 cells; type: cell-based, CHO-K1; in short: as §1
T5 sequence (P29371 whole entry): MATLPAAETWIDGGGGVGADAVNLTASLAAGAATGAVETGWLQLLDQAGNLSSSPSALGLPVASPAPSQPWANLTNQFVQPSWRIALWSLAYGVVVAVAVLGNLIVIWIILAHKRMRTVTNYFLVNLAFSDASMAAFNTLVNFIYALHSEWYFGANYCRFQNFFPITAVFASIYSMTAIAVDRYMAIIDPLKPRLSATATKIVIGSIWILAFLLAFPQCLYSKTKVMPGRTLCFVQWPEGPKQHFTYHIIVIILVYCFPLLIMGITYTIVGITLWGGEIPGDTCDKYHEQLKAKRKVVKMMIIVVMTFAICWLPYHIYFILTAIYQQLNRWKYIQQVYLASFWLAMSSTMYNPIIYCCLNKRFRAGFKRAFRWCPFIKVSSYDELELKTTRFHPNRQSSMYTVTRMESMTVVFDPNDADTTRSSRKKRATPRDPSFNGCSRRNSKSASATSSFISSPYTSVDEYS

Cavia porcellus [5] = assay: Inhibition of [beta-Ala8]NKA(4-10)-induced bronchoconstriction in anesthetized Dunkin Hartley guinea pig at 10 nmol/kg, it relative to control; type: functional
In short: (§3)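 Male Dunkin Hartley guinea pigs (350–400 g) were anesthetized with urethane 1.5 g/kg sc, kept at 36 °C and ventilated at 60 strokes/min. After two reproducible control responses to agonist (1 nmol/kg iv, jugular vein), antagonist was given intratracheally near the bronchial bifurcation. Dosing was 5 and 30 min before challenge, with challenges repeated every 30 min up to 4 h. Bronchoconstriction = insufflation pressure rise over basal (mmHg), expressed as % inhibition of control.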

Cavia porcellus [6] = assay: Inhibition of [beta-Ala8]NKA(4-10)-induced bronchoconstriction in anesthetized Dunkin Hartley guinea pig at 100 nmol/kg, it relative to control; type: functional, organism-based; conditions: 10 nmol/kg, in the assay text read “10 nmol/kg” for “100 nmol/kg”; in short: as §3
Cavia porcellus [7] = assay: Inhibition of [beta-Ala8]NKA(4-10)-induced bronchoconstriction in intratracheally dosed anesthetized Dunkin Hartley guinea pig; type: functional; conditions: Trachea, inhaled or nasal; in short: as §3

| Ki (Substance-K receptor) | pKb [1] | pKb [2] | pKb [4] | Compound | further results |
| --- | --- | --- | --- | --- | --- |
| 0.251 nM (antagonist) | 8.4 | 8 |  | O=C1C[C@@H](N2CCOCC2)C(=O)NC[C@@H](Cc2ccc(Cl)c(Cl)c2)NC(=O)[C@H](Cc2ccccc2)NC(=O)[C@H](Cc2c[nH]c3ccccc23)N1 |  |
| 0.2 nM (antagonist) | 8.6 | 8.9 |  | N[C@H]1CC(=O)N[C@@H](Cc2c[nH]c3ccccc23)C(=O)N[C@@H](Cc2ccccc2)C(=O)N[C@H](Cc2ccc(Cl)c(Cl)c2)CNC1=O |  |
| 0.158 nM (antagonist) |  | 9.7 | 6.4 | O=C1C[C@@H](NC(=O)CN2CCC(N3CCOCC3)CC2)C(=O)NC[C@@H](Cc2ccccc2)NC(=O)[C@H](Cc2ccccc2)NC(=O)[C@H](Cc2c[nH]c3ccccc23)N1 | pKb ([3]; filed as antagonist): 7.5; Ki (Substance-P receptor): 126 nM (antagonist); Ki (Neuromedin-K receptor): 1260 nM (antagonist); inhibition in vivo at 0.01 µmol/kg (Cavia porcellus [5]): 80%; Activity (Cavia porcellus [6]): Active; ED50 (Cavia porcellus [7]): 0.00015 µmol/kg |
| 0.158 nM (antagonist) | 8.1 |  |  | N[C@@H]1CC(=O)N[C@@H](Cc2c[nH]c3ccccc23)C(=O)N[C@@H](Cc2ccccc2)C(=O)N[C@H](Cc2ccc(Cl)c(Cl)c2)CNC1=O |  |
|  | 7.7 |  |  | N[C@H]1CC(=O)NC[C@@H](Cc2ccccc2)NC(=O)[C@H](Cc2ccccc2)NC(=O)[C@H](Cc2c[nH]c3ccccc23)NC1=O |  |
|  | 8.5 | 8.9 |  | O=C1C[C@H](N2CCOCC2)C(=O)NC[C@@H](Cc2ccccc2)NC(=O)[C@H](Cc2ccccc2)NC(=O)[C@H](Cc2c[nH]c3ccccc23)N1 |  |
|  | 8.1 | 8.1 |  | O=C1CCC(=O)N[C@@H](Cc2c[nH]c3ccccc23)C(=O)N[C@@H](Cc2ccccc2)C(=O)N[C@H](Cc2ccc(Cl)c(Cl)c2)CN1 |  |

More lines, now with the values behind:

| Compound | Ki (Substance-K receptor) | pKb [1] | pKb [2] | pKb [4] | further results |
| --- | --- | --- | --- | --- | --- |
| NS(=O)(=O)N1CCN(CC(=O)N[C@@H]2CC(=O)N[C@@H](Cc3c[nH]c4ccccc34)C(=O)N[C@@H](Cc3ccccc3)C(=O)N[C@H](Cc3ccccc3)CNC2=O)CC1 | 0.1 nM (antagonist) |  | 9.5 | 5.9 | pKb [3]: < 5.5; Ki (Substance-P receptor): 200 nM (antagonist); Ki (Neuromedin-K receptor): 7940 nM (antagonist); Activity (Cavia porcellus [6]): Active; ED50 (Cavia porcellus [7]): 0.00027 µmol/kg |
| O=C1C[C@@H](N2CCOCC2)C(=O)NC[C@@H](Cc2ccccc2)NC(=O)[C@H](Cc2ccccc2)NC(=O)[C@H](Cc2c[nH]c3ccccc23)N1 |  | 8.9 | 9.2 | 6.1 | pKb ([3]; filed as antagonist): 6.2 |
| O=C1C[C@@H](NC(=O)CN2CCC(N3CCCCC3)CC2)C(=O)NC[C@@H](Cc2ccccc2)NC(=O)[C@H](Cc2ccccc2)NC(=O)[C@H](Cc2c[nH]c3ccccc23)N1 |  |  | 9.2 | 5.8 | pKb ([3]; filed as antagonist): 6.8 |
| O=C1C[C@@H](NC2CCOCC2)C(=O)NC[C@@H](Cc2ccccc2)NC(=O)[C@H](Cc2ccccc2)NC(=O)[C@H](Cc2c[nH]c3ccccc23)N1 | 0.0631 nM (antagonist) | 9.2 | 9.1 | 6.4 | pKb ([3]; filed as antagonist): 6.1 |
| N[C@@H]1CC(=O)NC[C@@H](Cc2ccccc2)NC(=O)[C@H](Cc2ccccc2)NC(=O)[C@H](Cc2c[nH]c3ccccc23)NC1=O | 15.8 nM (antagonist) | 7.2 |  |  |  |
| O=C1C[C@H](NC2CCOCC2)C(=O)NC[C@@H](Cc2ccccc2)NC(=O)[C@H](Cc2ccccc2)NC(=O)[C@H](Cc2c[nH]c3ccccc23)N1 | 1 nM (antagonist) | 8.6 |  |  |  |
| O=C1C[C@@H](N2CCNCC2)C(=O)NC[C@@H](Cc2ccccc2)NC(=O)[C@H](Cc2ccccc2)NC(=O)[C@H](Cc2c[nH]c3ccccc23)N1 | 1.58 nM (antagonist) | 7.7 |  |  |  |
| O=C1C[C@@H](N2CCCCC2)C(=O)NC[C@@H](Cc2ccccc2)NC(=O)[C@H](Cc2ccccc2)NC(=O)[C@H](Cc2c[nH]c3ccccc23)N1 | 1.58 nM (antagonist) | 8.2 |  |  |  |
| N[C@@H]1CC(=O)N[C@@H](Cc2c[nH]c3ccccc23)C(=O)N[C@@H](Cc2ccccc2)C(=O)N[C@H](Cc2ccccc2)CNC1=O | 2 nM (antagonist) | 7.9 |  |  |  |
